Source: ChEMBL document CHEMBL1129372, “Cyclopent[a]anthraquinones as DNA intercalating agents with covalent bond formation potential: synthesis and biological activity” (J Med Chem, 1996)
Several values for one entry are separate records, joined by “and”; a condition that tells them apart may be missing. Identical values can stand only once.

How the values were obtained:
[1] = system: HL-60; assay: Inhibition of cell growth was studied in human promyelocytic leukemic (HL-60) cells.; format: functional, cell-based
Method in brief: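 HL-60 cells were exposed for 72 h and read by XTT-tetrazolium microculture assay: PMS-XTT incubation for 6 h at 37 °C, absorbance at 450 and 630 nm. Six to seven concentrations were tested. IC50 was derived by median-effect plot.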

[2] = system: DC3F/AD-II; assay: Inhibition of cell growth was studied in chinese hamster lung cells resistant to actinomycin D (DC-3F/AD-II).; format: functional, cell-based; conditions: Cricetulus griseus
Method in brief: (§1)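 Monolayer solid-tumor cells were assayed by SRB protein staining using six to seven concentrations. IC50 is the concentration reducing cell density to 50% of control, derived by median-effect plot.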

[3] = system: Mus musculus; assay: (§2) Anti cancer activity was tested on day10, in mice bearing Lewis lung adenocarcinoma by injecting 0.4 mg/kg dose of compound intraperitoneally and average weight change was reported.; format: functional; conditions: route intraperitoneal
Method in brief: (§3)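 BDF1 mice given Lewis lung carcinoma subcutaneously (footnote: 4 × 10⁶ cells; methods: 0.2 mL brei). Dosing was ip once daily for 5 days, starting day 3 after inoculation, with drug in DMSO. Controls received DMSO alone: four control mice and three mice per dose. Body weight change, mortality and tumor volume were recorded on days 7, 10 and 14. Tumor volume is given as T/C.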

[4] = system: Mus musculus; assay: Anti cancer activity was tested on day 14, in mice bearing Lewis lung adenocarcinoma by injecting 0.4 mg/kg dose of compound intraperitoneally and a. average […] was reported.; format: functional; conditions: route intraperitoneal; method in brief: as §3
[5] = system: SK-BR-3; assay: Inhibition of cell growth was studied in human mammary adenocarcinoma (SKBR-3).; format: functional, cell-based; method in brief: as §1
[6] = system: Mus musculus; assay: Anti cancer activity was tested on day10, in mice bearing Lewis lung adenocarcinoma by injecting 0.8 mg/kg dose of compound intraperitoneally and average tumor volume was calculated.; format: functional; conditions: route intraperitoneal; method in brief: as §3
[7] = system: 833K; assay: Inhibition of cell growth was studied in human teratocarcinoma (833K).; format: functional, cell-based; method in brief: as §1
[8] = system: DC3F; assay: Inhibition of cell growth was studied in chinese hamster lung cells (DC-3F); format: functional, cell-based; conditions: Cricetulus griseus; method in brief: as §1
[9] = system: Mus musculus; assay: Anti cancer activity was tested on day 14, in mice bearing Lewis lung adenocarcinoma by injecting 0.8 mg/kg dose of compound intraperitoneally and average weight change was reported.; format: functional; conditions: route intraperitoneal; method in brief: as §3
[10] = system: Mus musculus; assay: Anti cancer activity was tested on day10, in mice bearing Lewis lung adenocarcinoma by injecting 0.8 mg/kg dose of compound intraperitoneally and average weight change was reported.; format: functional; conditions: route intraperitoneal; method in brief: as §3
[11] = system: Mus musculus; assay: Anti cancer activity was tested on day 7, in mice bearing Lewis lung adenocarcinoma by injecting 0.4 mg/kg dose of compound intraperitoneally and average tumor volume was calculated.; format: functional; conditions: route intraperitoneal; method in brief: as §3
[12] = system: Mus musculus; assay: Anti cancer activity was tested on day 14, in mice bearing Lewis lung adenocarcinoma by injecting 0.8 mg/kg dose of compound intraperitoneally and average tumor volume was calculated.; format: functional; conditions: route intraperitoneal; method in brief: as §3
[13] = system: Mus musculus; assay: Anti cancer activity was tested on day10, in mice bearing Lewis lung adenocarcinoma by injecting 0.4 mg/kg dose of compound intraperitoneally and average tumor volume was calculated.; format: functional; conditions: route intraperitoneal; method in brief: as §3
[14] = system: Mus musculus; assay: Anti cancer activity was tested on day 7, in mice bearing Lewis lung adenocarcinoma by injecting 2.0 mg/kg dose of compound intraperitoneally and average tumor volume was calculated.; format: functional; conditions: route intraperitoneal
Method in brief: (§4)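 Lewis lung carcinoma was implanted subcutaneously in BDF₁ mice at 4 × 10⁶ cells. Starting day 3, drug in DMSO was given ip once daily for 5 days; untreated controls received DMSO alone. Groups were four control mice and three mice per dose. Body weight change and average tumor volume (T/C) were recorded on days 7, 10 and 14 after treatment began.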

[15] = system: Mus musculus; assay: Anti cancer activity was tested on day 14, in mice bearing Lewis lung adenocarcinoma by injecting 0.4 mg/kg dose of compound intraperitoneally and average […] was reported.; format: functional; conditions: route intraperitoneal; method in brief: as §4
[16] = system: Mus musculus; assay: Anti cancer activity was tested on day 7, in mice bearing Lewis lung adenocarcinoma by injecting 2.0 mg/kg dose of compound intraperitoneally and average weight change was reported.; format: functional; conditions: route intraperitoneal; method in brief: as §4
[17] = system: Mus musculus; assay: as §2; format: functional; conditions: route intraperitoneal; method in brief: as §4; remark: listed apart in the source

SMILES | IC50 [1] [µM] | IC50 [2] [µM] | Average weight change [3] [mg/kg] | Average tumor volume [4] [T/C] | Average weight change [4] [mg/kg] | IC50 [5] [µM] | Average tumor volume [6] [T/C] | IC50 [7] [µM] | IC50 [8] [µM] | Average weight change [9] [g] | Average weight change [10] [g] | Tumor volume treated/control ratio (T/C) [11] | Average tumor volume [12] [T/C] | Average tumor volume [13] [T/C] | Average tumor volume [14] [T/C] | Average tumor volume [15] [T/C] | Average weight change [15] [g] | Average weight change [16] [g] | Average weight change [17] [g]
CNC(=O)OCc1cc2c(c3c1CCC3)C(=O)c1ccccc1C2=O | 274 | – | – | – | – | – | – | – | – | – | – | – | – | – | – | – | – | – | –
NC(=O)OCc1cc2c(c3c1CCC3)C(=O)c1ccccc1C2=O | 123 | – | – | – | – | – | – | – | – | – | – | – | – | – | – | – | – | – | –
CNC(=O)OCc1cc2c(c3c1C1NC1C3)C(=O)c1ccccc1C2=O (configuration not stated) | 6.03 | 3.6 | -0.2 | 0.529 | 2 | 19.9 | 0.205 | 23.9 | 10.4 | 0.5 | -0.4 | 1.011 T/C and 0.529 T/C | 0.496 | 0.303 | – | – | – | – | –
CO[C@@]12[C@H](COC(N)=O)C3=C(C(=O)C(C)=C(N)C3=O)N1C[C@@H]1N[C@@H]12 [MITOMYCIN] | 0.05 | 0.11 | – | – | – | 0.993 | 0.363 | 0.328 | 0.082 | 0.2 | -1.8 | 0.49 T/C and 0.356 T/C | 0.437 | 0.411 | 0.169 | 0.515 | 0.6 | -2.7 | -1.2
